Hits are enriched below; roughly 2.8% of the tested compounds scored in any of these assays.
PAFAH1B3 inh: blocks human PAF acetylhydrolase 1B catalytic subunit 3. Q15102. recombinant PAFAH1B3, FP-rhodamine probe, fluorescence polarization. inhibition, % at 3.39 µM. hit rate 0.28% among 340,000. AID 492972;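 active means inhibition above the screen-wide average of all tested compounds plus 3 SD, cut at about 25% in these data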
pPAFAH FP inh: pPAFAH (human) enzyme inhibition. Q13093. recombinant pPAFAH, FP-rhodamine probe fluorescence polarization. inhibition, % at 3.39 µM. hit rate 1.5% among 330,000;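 active means inhibition above the mean inhibition across the screen plus 3 SD, cut at about 25% in these data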;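 further: inhibitors block binding of the rhodamine activity-based probe so polarization drops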
ARFGAP1 inhibitor: inhibits rat ARF GTPase activating protein 1; Q62848; Arfgap1-stimulated ARF1 GTP hydrolysis, GDP FP detection; inhibition, % at 16.5 µM; hit rate 0.26% among 360,000;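 active means inhibition above a per-plate limit, mean inhibition of low control wells plus 3 SD, cut at about 25% in these data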
Target sequence (Q62848 1-136 limits assumed): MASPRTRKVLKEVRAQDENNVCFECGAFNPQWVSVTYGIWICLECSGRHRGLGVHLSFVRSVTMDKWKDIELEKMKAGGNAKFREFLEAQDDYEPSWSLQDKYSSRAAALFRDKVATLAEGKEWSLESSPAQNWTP
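Replicates: Single well per compound | Assay system: Truncated rat Arfgap1 GAP domain | Control set: No-Arfgap1 wells (100%) versus DMSO full-reaction wells (0%) | Times: Enzyme reaction 120 min at 25 °C after 20 min preincubation | Reagent: Human ARF1(Δ1-17)-GTP substrate | Measured by: Tracer-displacement fluorescence polarization with EDTA stop, 620/688 nm | Measure: Percent inhibition of Arfgap1-stimulated GTP hydrolysis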
PAFAH1B2 inh: PAFAH1B2 (human) inhibition; AID 492953; P68402; inhibition, % at 3.39 µM; hit rate 1.2% among 340,000; recombinant PAFAH1B2, FP-rhodamine activity probe, fluorescence polarization;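 active means inhibition above the mean of all tested compounds plus 3 SD, cut at about 24% in these data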
Target sequence (P68402 whole entry, looked up): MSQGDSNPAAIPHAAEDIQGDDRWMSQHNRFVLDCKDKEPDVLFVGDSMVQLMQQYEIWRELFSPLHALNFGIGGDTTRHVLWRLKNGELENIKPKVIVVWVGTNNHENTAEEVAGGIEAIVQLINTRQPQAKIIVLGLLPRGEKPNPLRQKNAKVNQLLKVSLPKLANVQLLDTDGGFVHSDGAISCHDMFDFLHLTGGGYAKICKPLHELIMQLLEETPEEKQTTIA
ASAP1 GAP inh: inhibitors of human ASAP1 ArfGAP activity. Q9ULH1. ASAP1-stimulated ARF1 GTP hydrolysis, GDP FP detection. inhibition, % at 16.5 µM. hit rate 0.19% among 360,000. AID 624377; in the data active means inhibition above about 25%
PAFAH2 inh: inhibitors of human PAFAH2 | AID 492956 | recombinant PAFAH2, FP-rhodamine activity probe, fluorescence polarization | inhibition, % at 3.39 µM | hit rate 0.99% among 340,000 | Q99487;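 active means inhibition above the mean over all tested compounds plus 3 SD, cut at about 30% in these data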;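 further: inhibitors block probe labeling of enzyme so polarization drops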
Large screens that a line does not name were inactive.

Cn1cnnc1SCc1ccc(-c2ccc(Br)cc2)o1	pPAFAH FP inh 26
C/C=C(/C)C(=O)O[C@@H]1c2c(ccc3ccc(=O)oc23)OC(C)(C)[C@@H]1OC(=O)/C(C)=C\C	none
C#CCN1C=CC(=O)[C@@H](O)[C@H]1c1ccccc1Br	none (no result: pPAFAH FP inh)
O=C(Nc1ccc(NS(=O)(=O)c2ccccc2)cc1)c1ccccc1	pPAFAH FP inh 34
Cc1ccc(CN2[C@@H](CC3CCCCC3)COCCS2(=O)=O)cc1	PAFAH1B2 inh 31
COc1cc(-c2nc3sc(C)c(C)c3c(=O)o2)cc(OC)c1OC	none
C/C(=N\N1C(=O)CSC1=S)c1ccc(Br)cc1	none
COc1ccc(OC)c(/C=C2\SC(=S)N(NS(=O)(=O)c3ccc(C)cc3)C2=O)c1	pPAFAH FP inh 26
O=C(NCc1cccc(F)c1)c1cccc2c1C(=O)c1ccc(N3CCC(Cc4ccccc4)CC3)cc1S2(=O)=O	none (no result: ARFGAP1 inhibitor, ASAP1 GAP inh)
CCN(Cc1ccccc1)C(=O)COC(=O)c1cc(S(=O)(=O)Nc2ccccc2OC)ccc1O	PAFAH1B2 inh 32
CCN1CCN(S(=O)(=O)c2ccc(Cl)c(C(=O)NC3CCCCC3)c2)CC1	PAFAH1B2 inh 28
COC(=O)C1CSc2[nH]c(=O)sc2C1c1ccccc1 (stereo unspecified)	PAFAH1B2 inh 28
Cc1ccc(NCc2ccccc2O)cc1	none
COc1cc(C(Nc2ccc(S(=O)(=O)NCC3CCCO3)cc2)C(=O)NC(C)(C)C)cc(OC)c1OC (stereo unspecified)	none
COc1ccc2c(c1)c(=O)oc1cc(OCC(=O)N3CCCC(C)C3)ccc12 (stereo unspecified)	ARFGAP1 inhibitor 43, ASAP1 GAP inh 41
NC(=S)NN=C(c1ccc(F)cc1)C1CC1	none (no result: pPAFAH FP inh)
COc1cc(C(Nc2ccc(S(=O)(=O)N3CCC(C)CC3)cc2)C(=O)NCC2CCCO2)cc(OC)c1OC (stereo unspecified)	PAFAH1B2 inh 25
O=C(COC(=O)c1ccc(O)cc1)Nc1ccc(Cl)cc1	pPAFAH FP inh 27 (no result: PAFAH1B3 inh, PAFAH1B2 inh, PAFAH2 inh)
Cc1ccc(O)c(NC(=O)CSc2n[nH]c(-c3ccccc3)n2)c1	none
[O-][n+]1onc2c1CCC(=N/O)/C2=N\Nc1ccccc1	pPAFAH FP inh 41 (no result: PAFAH1B3 inh, ARFGAP1 inhibitor, PAFAH1B2 inh, ASAP1 GAP inh, PAFAH2 inh)
Cc1nc2cc(Cl)ccc2n1-c1ccccc1	pPAFAH FP inh 25
Cc1sc2ncn(CC(=O)NCc3ccco3)c(=O)c2c1-c1ccc(F)cc1	none
CN1OC(COC(=O)c2ccc(Cl)cc2Cl)CC1c1ccccc1 (stereo unspecified)	pPAFAH FP inh 26
O=C(O)c1cc(N2N=C(C(F)(F)F)/C(=C/C=C/c3ccco3)C2=O)ccc1Cl	PAFAH1B3 inh 37, PAFAH1B2 inh 32, PAFAH2 inh 59 (no result: pPAFAH FP inh)
O=C(COC(=O)CCc1ccccc1)Nc1ncc(Cl)cc1Cl	pPAFAH FP inh 26
CC(=O)Nc1ccc(N2C(=O)CSC2c2ccc([N+](=O)[O-])cc2)cc1 (stereo unspecified)	none
COc1cc([N+](=O)[O-])ccc1NC(=O)COC(=O)C=C(C)C	none
COC(=O)N(C)C[C@H]1OCc2cnnn2CCCC(=O)N([C@H](C)CO)C[C@H]1C	none (no result: PAFAH1B3 inh, pPAFAH FP inh, PAFAH1B2 inh, PAFAH2 inh)
COc1ccccc1-c1ccc(/C=C2\C=CC(=O)O2)o1	pPAFAH FP inh 26 (no result: PAFAH1B3 inh, PAFAH1B2 inh, PAFAH2 inh)
Cc1nc2ccc(S(=O)(=O)NCC(=O)NCc3ccc(Cl)cc3)cc2s1	PAFAH1B2 inh 25
COc1ccc(CNC(=O)C(=O)NCC2CCCN2S(=O)(=O)c2cccs2)cc1 (stereo unspecified)	none
O=C(O)c1ccccc1C1=Nc2ccc(O)cc2Oc2cc(O)ccc21	pPAFAH FP inh 28
O=S(=O)(Nc1ccc(F)cc1)c1ccc(NC(=S)Nc2ccccc2)cc1	pPAFAH FP inh 25
Cc1ccc(S(=O)(=O)N(C)[C@H]2C[C@H]3c4[nH]c5ccccc5c4CCN3C[C@H]2[C@H](C)O)cc1	none (no result: PAFAH1B3 inh, pPAFAH FP inh, PAFAH1B2 inh, PAFAH2 inh)
C=CCNc1nc(Nc2cc(Cl)ccc2OC)nc(OC)n1	none
Cc1ccc(S(=O)(=O)N2[C@@H](c3ccc(Cl)cc3)C(C(=O)O)=CC[C@H]2c2ccc(Cl)c(Cl)c2)cc1	PAFAH1B2 inh 90

Compound activity: PubChem, The Scripps Research Institute Molecular Screening Center
